For 33 molecules, IC50 and Control results are on record in ChEMBL document CHEMBL1129491, “Synthesis of non-nucleoside analogs of toyocamycin, sangivamycin, and ++thiosangivamycin: influence of various 7-substituents on antiviral activity” (J Med Chem, 1996).

pIC50: −log10 of the molar value. Bounds are passed on as bounds.

Usually pIC50 stands for −log10 of the IC50, conventionally taken in molar units.

Experiment [1] deals with L1210. Nature of the experiment: Inhibitory concentration required to decrease the growth rate of L1210 cells to one-half of the control rate. As to conditions: Mus musculus. In kind it is functional, cell-based. The method in brief: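 L1210 cells in Fischer's medium with 10% heat-inactivated horse serum, counted at 0, 24, 48, 72 and 96 h across selected compound concentrations. Growth rate is the semilog slope as percent of control. IC50 is the concentration that halves the growth rate; '>' values give the highest concentration tested.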

Another experiment has as its system HFF. The experiment in a line: Cytotoxicity against HFF cells, estimated by visual scoring of cells not affected by virus infection in the plaque reduction assay. As to conditions: Homo sapiens. The experiment is classed as functional, cell-based. The method, boiled down: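 Uninfected areas of HFF monolayers in the HCMV plaque-reduction assay examined at 35-fold magnification. Drug-induced cytopathology scored 0–4 on the day plaques were stained and counted.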

The test system of another experiment is KB. Nature of the experiment: Cytotoxic activity tested against exponentially growing KB cells, determined by staining method. The experiment is classed as functional, cell-based. As to conditions: Homo sapiens. The method in brief: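 KB cells (human oral epidermoid carcinoma) kept in MEM(H) with 10% calf serum and tested while exponentially growing. Toxicity measured by a previously described staining method. IC50 from linear regression of percent inhibition against log drug concentration; two or more experiments averaged.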

Experiment [2] has as its system L1210. Nature of the experiment: In vitro cytotoxicity against growth rate of L1210 cell at 100 uM was evaluated. In kind it is functional, Mus musculus. The method in brief:
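L1210 murine leukemia cells in Fischer's medium with 10% heat-inactivated horse serum (56 °C, 30 min), exposed to 100 μM compound. Cells counted at 0, 24, 48, 72 and 96 h. Growth rate taken as the slope of semilog cell number versus time, expressed as percent of untreated control.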

In experiment [3] the test system is Human betaherpesvirus 5. Nature of the experiment: Antiviral activity against Human Cytomegalovirus (HCMV) replication in a plaque reduction assay. In kind it is functional, organism-based. The method, boiled down:
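Towne strain HCMV (plaque-purified P0) on HFF monolayers in MEM(E) with 10% FBS. Inoculum ca. 100 PFU per 0.2 mL; compounds dissolved in the overlay medium; plaques counted after staining. IC50 from linear regression of percent inhibition against log concentration. Ganciclovir as positive control; two or more experiments averaged.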
A general note: In a plaque reduction assay, fewer plaques than in the control indicate reduced infectivity or spread.

The next experiment concerns Human alphaherpesvirus 1. The experiment in a line: Antiviral activity against HSV-1 replication was evaluated by ELISA. The experiment is classed as functional, organism-based. The method in brief: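 HSV-1 strain S-148 ELISA following Prichard and Shipman. Drug concentrations applied to infected cultures; percent inhibition regressed linearly against log concentration and IC50 read from the regression line. Acyclovir as positive control. Most assays averaged over two or more experiments, but HSV-1 ELISAs were run once.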
Background: An ELISA detects its analyte on a solid surface through an enzyme-linked reagent.

The test system of experiment [4] is Human betaherpesvirus 5. Nature of the experiment: Antiviral activity in Human Cytomegalovirus Viral infection was evaluated by ELISA method. In kind it is functional, organism-based. The method, boiled down: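 MRC-5 cells held overnight at 37 °C, then infected with Towne HCMV at moi 0.002 PFU/cell. After 1 h adsorption, up to 10 drug concentrations added in triplicate. Fixed with 95% EtOH after 6.5 days. Blocked, then mouse anti-HCMV monoclonal (1:400, 1 h) and peroxidase anti-mouse (1:1000, 2 h). Read at 450/570 nm, background subtracted; IC50 by log-linear regression.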

`NC(=O)c1cn(Cc2ccccc2)c2ncnc(N)c12`: the pIC50 was 4.80 in the experiment on L1210 [1]; below 4.49 in the experiment on HFF; 4.12 in the experiment with KB; below 4.00 with Human betaherpesvirus 5 [3]; 4.48 in the experiment with Human alphaherpesvirus 1. For the same molecule, the Control in the experiment on L1210 [2] was 0%.
For `Cc1cccc(Cn2cc(C(N)=O)c3c(N)ncnc32)c1`, the pIC50 with HFF, with KB, with Human betaherpesvirus 5 [3] and in the experiment on Human alphaherpesvirus 1 was below 4.00 each time.
For `Cc1ccc(Cn2cc(C(N)=O)c3c(N)ncnc32)cc1`, the pIC50 in the experiment with L1210 [1] is 4.70; in the experiment with HFF, below 4.00; with KB it was below 4.00; in the experiment with Human betaherpesvirus 5 [3], below 4.00; in the experiment on Human alphaherpesvirus 1, below 4.00. Also, the Control with L1210 [2] was 2%.
Turning to `C=CCn1cc(C(N)=O)c2c(N)ncnc21`, the pIC50 was 4.00 with KB, below 4.00 in the experiment with Human betaherpesvirus 5 [3] and below 4.00 in the experiment with Human alphaherpesvirus 1. The Control with L1210 [2] worked out at 66%.
For `CCCn1cc(C(N)=O)c2c(N)ncnc21`, the pIC50 in the experiment on L1210 [1] is 4.14; in the experiment with KB it was 4.00; in the experiment on Human betaherpesvirus 5 [3] it was below 4.00; with Human betaherpesvirus 5 [4] it was below 4.00; in the experiment with Human alphaherpesvirus 1 it was below 4.00. The molecule also displayed a Control in the experiment with L1210 [2] of 0%.
In the case of `NC(=S)c1cn([C@@H]2O[C@H](CO)[C@@H](O)[C@H]2O)c2ncnc(N)c12`, the pIC50 with HFF and with Human betaherpesvirus 5 [3] was 6.70 in each case.
With `NC(=S)c1cn(COCCO)c2ncnc(N)c12`, the pIC50 in the experiment on HFF was below 4.00; in the experiment with KB, 3.94; with Human betaherpesvirus 5 [3], 5.06; in the experiment on Human alphaherpesvirus 1, 4.68.
For `N#Cc1c[nH]c2ncnc(N)c12` [TOYOCAMYCIN AGLYCONE] the same measures were 5.00, 4.74, 5.41 and below 4.00.
In the same order, the values of `COc1ccc(Cn2cc(C(N)=O)c3c(N)ncnc32)cc1` are below 4.49, 4.33, 4.89 and 4.46.
Consider `N#Cc1cn(Cc2ccccc2)c2ncnc(N)c12`, for which the pIC50 in the experiment on HFF is below 4.00; in the experiment on KB, below 4.00; with Human betaherpesvirus 5 [3] it was below 4.00; in the experiment on Human alphaherpesvirus 1, 4.05. In the experiment with L1210 [2], the Control is on record as 60%.
`CC(C)(C)c1ccc(Cn2cc(C(=N)S)c3c(N)ncnc32)cc1`: the pIC50 in the experiment on HFF was below 4.00; in the experiment with KB, 5.15; in the experiment with Human betaherpesvirus 5 [3], 5.82; with Human alphaherpesvirus 1 it was 4.82.
As to `N#Cc1cn([C@@H]2O[C@H](CO)[C@@H](O)[C@H]2O)c2ncnc(N)c12` [TOYOCAMYCIN], the results for the pIC50 in the experiment with HFF and in the experiment on KB were above 8.00 and 7.52, respectively.
For `Cc1ccccc1Cn1cc(C#N)c2c(N)ncnc21`, the pIC50 in the experiment with HFF is below 4.00; in the experiment on KB it was below 4.00; with Human betaherpesvirus 5 [3] it was 5.47; with Human betaherpesvirus 5 [4], 4.49; with Human alphaherpesvirus 1 it was below 4.00.
For `Cc1ccccc1Cn1cc(C(N)=O)c2c(N)ncnc21`, the pIC50 was below 4.00 in the experiment on HFF, below 4.00 in the experiment on KB, 4.82 with Human betaherpesvirus 5 [3] and below 4.00 in the experiment with Human alphaherpesvirus 1.
For `COc1ccc(Cn2cc(C#N)c3c(N)ncnc32)cc1`, the pIC50 in the experiment with HFF, with KB, in the experiment with Human betaherpesvirus 5 [3] and with Human alphaherpesvirus 1 was below 4.00 in each case.
Consider `NC(=S)c1cn(Cc2ccccc2)c2ncnc(N)c12`, for which the pIC50 with L1210 [1] was 4.15; in the experiment with HFF, below 4.49; with KB, 4.49; in the experiment with Human betaherpesvirus 5 [3] it was 6.44; in the experiment with Human betaherpesvirus 5 [4] it was 6.48; with Human alphaherpesvirus 1, 5.13. In the experiment on L1210 [2], the Control is given as 0%.
With `Cn1cc(C(N)=O)c2c(N)ncnc21`, the pIC50 in the experiment with KB, with Human betaherpesvirus 5 [3] and in the experiment with Human alphaherpesvirus 1 was below 4.00 each time. In the experiment on L1210 [2], this molecule showed a Control of 89%.
Take `NC(=S)c1cn(COC(CO)CO)c2ncnc(N)c12`: the negative-log IC50 (pIC50) is below 4.00 in the experiment on HFF, below 4.00 in the experiment on KB, 5.21 in the experiment with Human betaherpesvirus 5 [3] and below 4.00 with Human alphaherpesvirus 1.
Regarding `C=CCn1cc(C#N)c2c(N)ncnc21`, the pIC50 in the experiment with KB, in the experiment with Human betaherpesvirus 5 [3] and in the experiment with Human alphaherpesvirus 1 was below 4.00 each time. Also, the Control in the experiment on L1210 [2] is on record as 75%.
`NC(=O)c1cn([C@@H]2O[C@H](CO)[C@@H](O)[C@H]2O)c2ncnc(N)c12` [SANGIVAMYCIN]: the pIC50 is above 8.00 with HFF and 7.10 in the experiment with KB.
With `CC(C)(C)c1ccc(Cn2cc(C#N)c3c(N)ncnc32)cc1`, the pIC50 was below 4.49 with HFF, 5.52 in the experiment with KB, 4.49 with Human betaherpesvirus 5 [3] and below 4.00 in the experiment with Human alphaherpesvirus 1.
On to `Cn1cc(C(=N)S)c2c(N)ncnc21`, for which the pIC50 was 4.42 in the experiment with L1210 [1], 4.82 in the experiment on KB, 5.92 in the experiment on Human betaherpesvirus 5 [3] and 5.55 with Human alphaherpesvirus 1. For the same molecule, the Control in the experiment on L1210 [2] is given as 0%.
Regarding `Cc1cccc(Cn2cc(C(=N)S)c3c(N)ncnc32)c1`, the pIC50 was 4.18 in the experiment with HFF, 4.52 in the experiment with KB, 6.60 in the experiment on Human betaherpesvirus 5 [3] and 4.82 in the experiment on Human alphaherpesvirus 1.
For `Cc1ccc(Cn2cc(C#N)c3c(N)ncnc32)cc1`, the pIC50 in the experiment with HFF, in the experiment on KB, with Human betaherpesvirus 5 [3] and in the experiment with Human alphaherpesvirus 1 was below 4.00 in each case. In addition, the Control with L1210 [2] is on record as 64%.
As for `CC(C)(C)c1ccc(Cn2cc(C(N)=O)c3c(N)ncnc32)cc1`, the pIC50 in the experiment on HFF is 4.00; in the experiment with KB, 6.05; with Human betaherpesvirus 5 [3] it was 4.55; in the experiment with Human alphaherpesvirus 1, 4.30.
In the case of `C=CCn1cc(C(N)=S)c2c(N)ncnc21`, the pIC50 was 4.42 in the experiment on L1210 [1], 4.72 with KB, 5.68 with Human betaherpesvirus 5 [3] and 5.35 in the experiment on Human alphaherpesvirus 1. For the same molecule, the Control in the experiment on L1210 [2] was found to be 0%.
Consider `COc1ccc(Cn2cc(C(=N)S)c3c(N)ncnc32)cc1`, for which the pIC50 is 4.18 in the experiment on HFF; 4.55 in the experiment with KB; 6.30 in the experiment on Human betaherpesvirus 5 [3]; 6.30 in the experiment on Human betaherpesvirus 5 [4]; 5.40 in the experiment on Human alphaherpesvirus 1.
With `Cn1cc(C#N)c2c(N)ncnc21`, the pIC50 in the experiment on KB, in the experiment with Human betaherpesvirus 5 [3], with Human betaherpesvirus 5 [4] and in the experiment on Human alphaherpesvirus 1 was below 4.00 each time. Moreover, the Control in the experiment with L1210 [2] stood at 87%.
`CCCn1cc(C#N)c2c(N)ncnc21`: the pIC50 with HFF is below 4.00; in the experiment on KB, below 4.00; with Human betaherpesvirus 5 [3], 4.44; in the experiment with Human alphaherpesvirus 1, below 4.00. For the same molecule, the Control in the experiment on L1210 [2] is on record as 74%.
As to `Cc1ccc(Cn2cc(C(=N)S)c3c(N)ncnc32)cc1`, the pIC50 is below 5.00 with L1210 [1]; 4.00 in the experiment with HFF; 4.19 in the experiment on KB; 7.00 with Human betaherpesvirus 5 [3]; 6.82 in the experiment with Human betaherpesvirus 5 [4]; 5.46 in the experiment on Human alphaherpesvirus 1. In the experiment on L1210 [2], the Control is listed as 92%.
For the molecule `NC(=S)c1c[nH]c2ncnc(N)c12`, the pIC50 was below 4.49 in the experiment on HFF, 4.60 in the experiment with KB, 5.80 in the experiment on Human betaherpesvirus 5 [3] and 4.46 in the experiment with Human alphaherpesvirus 1.
`CCCn1cc(C(=N)S)c2c(N)ncnc21`: the negative-log IC50 (pIC50) was 4.60 in the experiment on HFF, 4.77 in the experiment on KB, 5.92 in the experiment on Human betaherpesvirus 5 [3] and 4.92 in the experiment with Human alphaherpesvirus 1. Besides, the Control with L1210 [2] is listed as 79%.
As to `Cc1ccccc1Cn1cc(C(=N)S)c2c(N)ncnc21`, the pIC50 with HFF is 4.18; in the experiment on KB, below 4.77; in the experiment with Human betaherpesvirus 5 [3], 7.00; in the experiment on Human alphaherpesvirus 1 it was 6.05.
